# In the library only some 1.6% were active in any assay of this set; here they are far more common.
# ABHD5-PLIN5 inh = ABHD5-PLIN5 interaction inhibitors, primary screen, cell lysate, split luciferase complementation, luminescence. Split G. princeps luciferase complementation, 4 h. inhibition, % at 4 µM. actives 0.78% (n = 360,000);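 active = inhibition above the mean inhibition across every tested compound plus 3 SD, cut at about 22% in these data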;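 note: 0% = DMSO only wells and the 100% control is not disclosed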
# Target sequence (Q00G26 whole entry, looked up): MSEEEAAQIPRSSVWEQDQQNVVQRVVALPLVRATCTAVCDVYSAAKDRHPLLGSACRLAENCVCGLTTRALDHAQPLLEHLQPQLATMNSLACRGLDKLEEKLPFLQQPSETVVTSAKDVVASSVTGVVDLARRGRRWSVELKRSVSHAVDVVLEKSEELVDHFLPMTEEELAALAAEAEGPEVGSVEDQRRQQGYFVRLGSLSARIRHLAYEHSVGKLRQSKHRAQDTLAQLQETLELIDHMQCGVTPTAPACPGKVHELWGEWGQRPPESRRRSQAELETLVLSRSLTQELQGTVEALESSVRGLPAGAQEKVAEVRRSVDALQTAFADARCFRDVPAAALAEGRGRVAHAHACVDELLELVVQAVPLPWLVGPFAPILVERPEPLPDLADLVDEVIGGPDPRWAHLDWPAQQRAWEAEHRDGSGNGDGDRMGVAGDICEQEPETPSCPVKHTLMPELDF
# Target sequence (Q8WTS1 whole entry, looked up): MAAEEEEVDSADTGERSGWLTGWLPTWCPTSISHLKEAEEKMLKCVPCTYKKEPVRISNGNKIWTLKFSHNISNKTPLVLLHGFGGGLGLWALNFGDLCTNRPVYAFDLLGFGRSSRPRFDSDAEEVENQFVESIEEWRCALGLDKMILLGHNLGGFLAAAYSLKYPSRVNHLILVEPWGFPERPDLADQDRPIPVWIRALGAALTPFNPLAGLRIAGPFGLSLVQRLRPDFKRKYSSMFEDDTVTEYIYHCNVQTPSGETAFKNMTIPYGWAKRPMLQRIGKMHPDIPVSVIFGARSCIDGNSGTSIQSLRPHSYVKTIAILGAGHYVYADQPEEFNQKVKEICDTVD
# TLR9-MyD88 block = inhibitors of TLR9-MyD88 association in cells, primary screen, cell-based, CHO, BLA complementation, fluorescence | Toll-like receptor 9 (Homo sapiens) + Myeloid differentiation primary response protein … | CCF4 FRET ratio | inhibition, % at 4.98 µM | actives 0.21% (n = 340,000) | AID 504734, 2011;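 active = inhibition above the mean over all tested compounds plus 3 SD, cut at about 21% in these data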;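 note: 0% = DMSO only wells and 100% = clavulanate BLA inhibitor control wells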
# NOD2 RIPK2 PPI = NOD2-RIPK2 binding disruptors in cells, primary screen, fluorescence, CHO cells, BLA complementation; Receptor-interacting serine/threonine-protein kinase 2 (Homo sapiens), O43353; CCF4 ratio; inhibition, % at 4.98 µM; actives 0.38% (n = 360,000); AID 624267, 2012; in the data active = inhibition above about 21%;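 note: 0% = vehicle only and 100% = reference blocker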
# TLR4-MyD88 BLA = inhibitors of TLR4-MyD88 association in cells, primary screen, cell-based, HeLa CL3-4, BLA complementation, FRET ratio. Toll-like receptor 4 (Homo sapiens) + Myeloid differentiation primary response protein …. HeLa CL3-4 TLR4/MyD88 BLA complementation. inhibition, % at 8.4 µM. actives 0.18% (n = 200,000); in the data active = inhibition above about 25%;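 note: 0% = vehicle and 100% = reference inhibitor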
# Dynein cargo inh = inhibitors of GR-EGFP nuclear translocation, primary screen, dynein cargo transport inhibitor project, imaging, high-content, 3617.4 mouse cells; test concentration mostly 20 µM; stimulated with dexamethasone, 1 µM; stronger effect = lower value; AID 1381, 2008; actives 0.47% (n = 220,000); z-score, hits read low;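 active = plate z-score of nuclear minus cytoplasmic receptor signal below a set negative limit, without overly bright fluorescence or cell loss, cut at about -3.5 in these data, passing the limit was not always enough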;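 note: z-score of nuclear minus cytoplasmic ring GR-EGFP intensity difference per well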
#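 Buffer or medium: tet-free medium with charcoal-stripped serum / Also added: dexamethasone agonist, 1.0 µM final, for 30 min / Timing: induction 48 h, compound 1 h, agonist 30 min / Measured by: high-content fluorescence imaging after fixation / Read-out: nuclear-to-cytoplasmic GR-EGFP distribution per well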
# B2AR ag = beta2AR agonists driving receptor internalization, primary screen, cell-based, FAP fluorogen, flow cytometry. actives 0.43% (n = 340,000). response, % (concentration not given with the values). Am2.2-beta2AR cells. Beta-2 adrenergic receptor (Homo sapiens), P07550. AID 504454, 2011;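 active = response above a set limit, near 3 SD of response in nonfluorescent compounds, cut at about 42% in these data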
# NOD2-RIPK2 conf = NOD2-RIPK2 binding disruptors, retest, confirmation, fluorescence, CHO cells, BLA complementation, triplicate. shares compounds with NOD2 RIPK2 PPI. actives 70% (n = 1,200). CCF4 FRET. inhibition, % at 4.98 µM;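 active = mean inhibition across replicates above a set limit taken from the earlier primary screen, cut at about 21% in these data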;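 note: 0% = DMSO-only wells and the high end = clavulanate BLA-blocked wells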
# NOD2 BLA counter = hits BLA reporter in NOD2-RIPK2 inhibitor counterscreen | shares compounds with NOD2 RIPK2 PPI | CHO BLA reporter, CCF4 FRET ratio | inhibition, % at 4.98 µM | actives 57% (n = 1,200) | AID 624371;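 active = mean inhibition above the low-control mean inhibition plus three low-control SD, cut at about 11% in these data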;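 note: 0% = DMSO only wells and 100% = clavulanate high control wells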
# An asterisk follows results filed as active; x = no result given; + = active, no number.
SMILES,ABHD5-PLIN5 inh,TLR9-MyD88 block,NOD2 RIPK2 PPI,TLR4-MyD88 BLA,Dynein cargo inh,B2AR ag,NOD2-RIPK2 conf,NOD2 BLA counter
O=[N+]([O-])c1ccc2c(c1)-c1ccccc1C2O (configuration not stated),8.7,4.2,1.0,x,x,x,x,x
COc1ccc(S(=O)(=O)N2CCOCC2)cc1NC(=O)COc1ccccc1OC,-1.3,-4.9,-3.3,x,x,2.8,x,x
O=C(Nc1ccc(Cc2ccncc2)cc1)c1ccc([N+](=O)[O-])o1,-8.5,6.7,21.4*,x,x,14.6,32.1*,15.7*
COCCNC(=O)C1(C)CCCN(Cc2ccc(OC)cc2)C1 (configuration not stated),0.2,x,2.5,x,x,x,x,x
O=C(OCC(=O)N1CCN(c2ccccc2)CC1)c1cc(F)c(F)cc1Cl,-10.3,-6.9,21.2*,x,x,x,-13.5,-4.0
CC(C)CCSc1cc(NCCO)c([N+](=O)[O-])c2nonc12,-0.4,-10.5,3.2,-0.2,-3.06,2.5,x,x
CNc1ccc(-c2cccc(CO)c2)cn1,1.7,x,-6.5,x,x,x,x,x
CCOC(=O)Cc1ccc(Nc2nc3cc(-c4ccccc4C)sc3c(=O)n2C)cc1,-1.1,x,-20.0,x,x,x,x,x
N#CC1(NC(=O)Cn2ncc(Cl)c(Cl)c2=O)CCCCC1,10.1,10.2,10.2,x,x,3.0,x,x
Cc1ccc(Nc2nc(N)c([N+](=O)[O-])c(NCc3ccco3)n2)cc1,-12.5,-3.7,25.1*,9.7,-0.227,9.0,8.2,-1.6
O=C(C[C@H]1CC[C@@H]2[C@H](COC[C@@H](O)CN2Cc2ccc(Cl)cc2)O1)NCCc1ccccc1,-0.1,x,-5.5,x,x,x,x,x
COc1ccccc1N(C)S(=O)(=O)c1ccc(C(=O)OCC(N)=O)cc1,0.7,6.6,49.9*,-2.6,0.349,15.3,1.0,-3.7
CC(C)(C)c1ccc(OCCC(=O)NCCc2ccc(S(N)(=O)=O)cc2)cc1,-4.1,-2.5,6.0,x,x,-3.5,x,x
COC(=O)c1cccc(Cn2c(Cl)c(/C=N/Nc3ccccc3C)sc2=O)c1,10.9,7.0,38.5*,-2.5,0.424,6.8,5.5,-0.2
COc1ccc(OC)c(/C=C/C(=O)OCC(=O)N2CCCC2)c1,4.7,-11.1,-8.8,x,x,2.6,x,x
COc1ccc(COc2cc(-c3cccc(OC)c3)nc3ccc(N)cc23)cc1,-7.2,4.2,30.9*,-4.6,-0.311,9.2,11.5,14.8*
CN(C)c1ccc(C=c2c3ccccc3n3c2cc(-c2ccc(Cl)cc2)[n+]3C)cc1,17.6,-2.3,24.6*,x,x,-274.6,23.3*,22.7*
CCCCN(C)CCNC(=O)c1cn(C)c(=O)c2c1c1ccccc1n2C,-14.9,-2.1,14.1,x,x,8.4,x,x
Cc1cccc(C)c1NC(=O)C(c1cccc2ccccc12)n1c(=O)c(-c2cc3ccccc3[nH]2)nc2ccccc21 (configuration not stated),2.4,x,42.0*,x,x,x,38.5*,64.5*
CC(=NNC(=O)C(C)SC(C)C(=O)NN=C(C)c1cccnc1)c1cccnc1 (configuration not stated),4.5,-5.0,-2.9,x,x,-2.2,x,x
COc1cc(/C=C(\C#N)C(N)=O)ccc1OS(=O)(=O)c1ccc(C)cc1,0.4,0.6,5.6,-6.4,-0.227,6.0,x,x
COc1ccc(-c2nc(CSCC(=O)NC3CCCc4ccccc43)c(C)o2)cc1OC (configuration not stated),-3.2,5.5,-3.5,2.1,0.0512,2.4,x,x
CC(C)OC(=O)N(C)C[C@@H]1OCc2cnnn2CCCC(=O)N([C@H](C)CO)C[C@@H]1C,0.9,-2.8,6.1,x,x,x,x,x
C#CCNC(=O)C[C@@H]1C[C@@]2(C(=O)OC)CCCCC=C2N(CCC2=CCCCC2)C1=O,-3.1,x,8.6,x,x,x,x,x
CS(=O)(=O)N(CC(=O)N1CCCC1)c1cccc(C(F)(F)F)c1,4.0,-2.1,-2.4,x,x,x,x,x
SMILES,ABHD5-PLIN5 inh,TLR9-MyD88 block,NOD2 RIPK2 PPI,TLR4-MyD88 BLA,Dynein cargo inh,B2AR ag,NOD2-RIPK2 conf,NOD2 BLA counter
CCOc1ccccc1C(=O)NCC(=O)NCC(C)(C)N1CCOCC1,0.3,-10.9,28.9*,x,x,0.6,-3.7,-1.7
CCOC(=O)C1=C(C)N(C)C(C)=C(C(=O)OCC)C1c1ccccc1,-0.4,-25.4,53.0*,0.0,-0.463,5.8,-8.0,-2.4
O=C(Nc1ccc(S(=O)(=O)N2CCCC2)cc1)c1ccc([N+](=O)[O-])o1,7.7,2.3,23.0*,x,x,34.5,27.1*,20.5*
O=C1C(=O)c2cccnc2-c2ncccc21,100.5*,x,40.8*,x,x,x,2.9,3.8
CCOC(=O)C1=C(c2ccccc2)N=c2s/c(=C\c3ccc(O)cc3)c(=O)n2C1c1cccs1 (configuration not stated),-16.1,-4.7,24.9*,20.4,-1.24,-30.9,31.3*,41.7*
CC(C)(C)[C@H](N)C(=O)N[C@H]1CCC2C3CC=C4C[C@@H](O)CC[C@]4(C)C3CC[C@@]21C (some centres not stated),1.2,5.8,21.4*,x,x,28.4,21.5*,7.8
OC(c1ccc(F)c(F)c1)c1nc(-c2ccoc2)cs1 (configuration not stated),20.0,x,4.2,x,x,x,x,x
CCCCNC(=O)C(C)N(CCN(C)C)C(=O)CCCN1C(=O)NC(c2ccc([N+](=O)[O-])cc2)C(C(=O)OCc2ccccc2)=C1C (configuration not stated),14.2,0.5,21.9*,x,x,20.4,2.1,-13.1
CCN(CC)S(=O)(=O)c1ccc(N2CCCCC2)c(NC(=O)/C(C#N)=C/c2ccc(OC)cc2)c1,-2.1,-5.7,-7.9,2.5,0.932,-0.8,x,x
Cc1cccc(C(=O)Nc2ccc(C(=O)/C=C/c3ccncc3)cc2)c1,91.3*,8.6,56.2*,x,x,60.4*,76.4*,1.9
FC(F)(F)c1cnc2c(c1)Nc1ccccc1S2,-8.0,10.2,21.7*,-2.2,0.289,2.8,8.7,5.0
O=C(Nc1nc2cc3c(cc2s1)OCO3)c1ccc(N2C(=O)CCC2=O)cc1,-1.0,1.4,22.4*,x,-1.02,11.8,32.1*,30.6*

# Screens (PubChem)
